Screens as filed in PubChem.
14-3-3 Bad PPI = disrupts binding of bovine 14-3-3 zeta to phospho-Bad peptide | TR-FRET 14-3-3zeta/Dy647-pBad peptide displacement, 1 h | inhibition, % at 21.7 µM | hit rate 0.71% among 220,000 | AID 781;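 active = inhibition above about 70%, limit read from the data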
Wee1 stabilizer = blocks degradation of human Wee1 kinase; hit rate 1.2% among 220,000; reporter increase, % at 5 µM; P30291; HeLa Luc-Wee1K328M stability, luciferase luminescence; 100% = proteasome inhibitor MG132 effect;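 active = activation above the mean of all tested compounds plus 3 SD, set per screening run, cut at about 8.8% in these data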;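 note: cells exposed to compound for 20 h before luminescence read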
Target sequence (P30291 whole entry K328M): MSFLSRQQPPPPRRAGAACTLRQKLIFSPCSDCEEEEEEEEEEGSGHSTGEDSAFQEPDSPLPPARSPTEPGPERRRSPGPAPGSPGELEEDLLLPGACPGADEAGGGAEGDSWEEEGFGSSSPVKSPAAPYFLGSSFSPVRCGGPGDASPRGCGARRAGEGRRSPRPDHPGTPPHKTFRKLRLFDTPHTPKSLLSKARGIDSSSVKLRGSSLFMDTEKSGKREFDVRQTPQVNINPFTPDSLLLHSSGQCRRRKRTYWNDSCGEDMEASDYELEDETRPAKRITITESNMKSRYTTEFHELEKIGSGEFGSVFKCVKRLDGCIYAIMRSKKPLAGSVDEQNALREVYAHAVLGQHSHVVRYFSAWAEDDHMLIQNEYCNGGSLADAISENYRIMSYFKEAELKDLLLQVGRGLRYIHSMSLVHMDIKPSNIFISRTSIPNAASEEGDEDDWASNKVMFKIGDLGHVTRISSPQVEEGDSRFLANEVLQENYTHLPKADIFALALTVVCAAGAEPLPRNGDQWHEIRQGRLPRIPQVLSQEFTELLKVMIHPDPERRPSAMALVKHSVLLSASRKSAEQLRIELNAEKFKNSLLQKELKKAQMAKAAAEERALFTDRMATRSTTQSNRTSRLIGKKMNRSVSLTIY
Tb hexokinase = blocks Trypanosoma brucei hexokinase 1 activity; recombinant TbHK1, G6PDH-coupled NADH A340; inhibition, % at 10 µM; hit rate 0.11% among 220,000;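 active = inhibition of 50% or more in the single-dose primary screen; inactive = inhibition below 50%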
Mdm2 ligase inh = Mdm2 E3 ligase (human) inhibition | Q00987 | cell-based MDM2 ubiquitination luciferase reporter, 2 h; 0 = plate control, 100 = twice control, blank-subtracted | signal enhancement, % at 5 µM | hit rate 0.11% among 210,000;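 active = signal enhancement of 30% or more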;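 note: luminescence tracks abundance of the self-degrading MDM2-luciferase fusion protein; higher signal means inhibition of MDM2 E3 ligase activity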
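Timing – 2 h compound exposure at 37 °C · Assay system – mammalian cells stably expressing self-ubiquitinating, self-degrading MDM2 E3–luciferase fusion · Amount – 2000 cells seeded into each well · Measure – % luminescence enhancement versus blank-corrected plate control mean · Measured by – SteadyLite luminescence, 15 min reagent step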
Hck Nef HTS = human Hck-Nef kinase inhibition; Recombinant Hck-YEEI plus Nef, Z-Lyte FRET kinase assay; inhibition, % at 20 µM; AID 463187; P08631; hit rate 0.68% among 220,000;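 active = Hck-Nef kinase inhibition above about 50%, limit read from the data; inactive = inhibition below that limit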
Numbers stand for hits; i = inactive; nt = no result given; [ ] = remark or other dose. In the library only some 2.7% were active in any assay of this set; here they are far more common.

SMILES	14-3-3 Bad PPI	Wee1 stabilizer	Tb hexokinase	Mdm2 ligase inh	Hck Nef HTS
CN(C)c1oc(-c2ccccc2Cl)nc1C#N	i	i	i	32	i
COc1ccc(C(=O)NNC(=O)CCn2nnc(-c3ccc(Cl)cc3)n2)cc1OC	i	i	i	i	i
Cc1nn(-c2nnc(NCc3ccccc3)nn2)c(C)c1Br	i	i	i	33.9	i
CCN(CC)c1ccc(NC(=O)c2ccccc2F)cc1	i	9.2	i	i	i
Cc1ccc(C)c2[nH]c(=O)c(CN(Cc3nnnn3C3CCCCC3)CC3CCCO3)cc12 (stereo not given)	i	9.8	i	i	i
COc1cccc(CN(C)CC(=O)Nc2cc3oc4ccccc4c3cc2OC)c1	i	9.9	i	nt	i
COc1ccc(N=Cc2c(O)n(-c3ccc(OC)cc3)c(=O)c3ccccc23)cc1	75	i	i	i	i
O=[N+]([O-])c1ccccc1S(=O)(=O)N1CCCCC1	i	i	i	i	i
O=C(c1ccco1)N1CCN(C(c2ccccc2Cl)c2nnnn2Cc2cccs2)CC1 (stereo not given)	i	i	i	i	i
CC1(C2CC2)NC(=O)N(CC(=O)Nc2ccccc2-c2ccccc2)C1=O (stereo not given)	i	i	i	i	i
Cc1cccc2[nH]c3c(N4CC=C(c5ccc(F)cc5)CC4)ncnc3c12	i	i	i	i	i
C=CCn1c(SCC(=O)Nc2cc(C)on2)nc2sc3c(c2c1=O)CCCC3	i	i	i	i	i
O=C(COc1cccc2ccccc12)N1c2ccccc2CCc2ccccc21	i	i	i	i	i
COc1cc(C)c(NC(=S)NCCCN2CCOCC2)cc1OC	i	i	i	i	i
CC(=O)Nc1ccc(S(=O)(=O)NCCc2ccccn2)cc1	i	i	i	i	i
O=C1C2CC=CCC2C(=O)N1c1n[nH]c(CCc2ccccc2)n1 (stereo not given)	i	i	i	i	i
COc1ccc(NC(=O)Cn2cc(C#N)c3ccccc32)cc1	i	i	i	i	i
C/C(=N\NC(=O)c1n[nH]c2c1CCC2)c1ccco1	i	9.3	i	i	i
CC(C)CN(CC(C)C)C(=O)COc1ccccc1C(N)=O	i	9.9	i	i	i
COCCN1C=C(C(=O)OC)C(c2cc(Br)c(OC)c(OC)c2)C(C(=O)OC)=C1	i	i	i	i	68
Cc1ccc(Sc2ncnc3onc(C)c23)c(C)c1	i	9.1	i	i	i
COc1cc2c(cc1NC(=O)CN(C)Cc1cccc(OC)c1OC)oc1ccccc12	i	i	i	i	i
O=C(O)c1ccc(Oc2cccc([N+](=O)[O-])c2)cc1C(=O)O	74	i	i	i	i
CCCn1c(-c2ccc(OC)cc2)nc2ccccc21	i	i	i	i	i
CCC(Br)C(=O)Nc1ccc(OC)cc1 (stereo not given)	i	i	i	i	i
SMILES	14-3-3 Bad PPI	Wee1 stabilizer	Tb hexokinase	Mdm2 ligase inh	Hck Nef HTS
CCOC(=O)c1sc(N=NC2=C(O)CCCC2=O)c(C(=O)OCC)c1C	i	i	i	i	51
Cc1cc(NC(=O)Nc2ccc(Cl)c(Cl)c2)n(-c2ccccc2)n1	i	i	i	i	i
COc1ccc(N(C(=O)Cc2cccs2)C(C(=O)NC2CCCCC2)c2cccn2C)cc1 (stereo not given)	90	i	i	i	i
COC(=O)Nc1nnc(-c2ccccc2Cl)s1	i	i	i	i	i
CN(C)c1oc(/C=C/c2ccccc2)nc1C#N	i	i	i	i	71
CC(O)C(=O)NCCOCCOCCNC(=O)C(C)O (stereo not given)	i	9.5	i	i	i
CCN(CC)S(=O)(=O)c1cc(NC(=O)C(C)Nc2ccccc2N2CCOCC2)ccc1C (stereo not given)	i	9.8	i	i	i
Cc1cc(Cl)ccc1Oc1ncnc2onc(C)c12	i	i	i	i	i
COc1ccccc1CN(Cc1ccco1)S(=O)(=O)c1ccc(-n2cnnn2)c(OC)c1	i	i	i	i	i
O=C(c1ccco1)N1CCN(C(c2ccccc2Cl)c2nnnn2Cc2ccco2)CC1 (stereo not given)	79	i	i	i	i
COc1cc2c(cc1OC)CN(C(=O)CC1CC3CCC1C3)CC2 (stereo not given)	i	i	i	i	i
N=C1C(c2nc3ccccc3[nH]2)=C(O)CN1c1ccc(F)cc1	i	9.7	i	i	i
CCCCN(C)C(=O)c1cc2cc3ccc(OC)cc3nc2s1	84[fluorescence artefact?]	i	i	i	i
O=C(C1CCCN(Cc2cccc(F)c2)C1)N1CCCCC1 (stereo not given)	86	i	i	i	i
COc1ccc(N/C(=N\c2nc(C)cc(C)n2)NC(=O)C(C)C)cc1OC	76	i	i	i	i
CC(C)CC(c1nnnn1Cc1ccccc1)N1CCN(C(=O)c2ccco2)CC1 (stereo not given)	86	i	i	i	i
Cc1noc(C)c1COc1ccc(CC(=O)NCc2ccccc2)cc1	i	9.3	i	i	i
Cc1cccc(NC(=S)NCCc2ccc3c(c2)OCCO3)c1C	i	i	i	i	i
CCC(C)(C)C1CCc2[nH]nc(C(=O)N/N=C(\C)c3ccco3)c2C1 (stereo not given)	i	i	i	i	i
CCc1ccc(NC(=O)c2ccccc2NC(=O)C2CCCO2)cc1 (stereo not given)	i	i	i	i	i
CCCN1CNC(=S)N(Cc2ccccc2)C1	i	i	i	i	i
Cn1c(=O)[nH]c(=O)c2c1nc(SCCN1CCCCC1)n2CCCc1ccccc1	i	i	i	i	i
CC(=O)Nc1nc(-c2ccc(Cl)cc2)nc(C)c1C(C)=O	86	i	i	i	i
O=C(CSCC(=O)OCC(=O)c1ccc(Br)cc1)Nc1cccc2ccccc12	i	i	i	i	i
CC(C)[C@H](Nc1ncnc2c1oc1ccccc12)C(=O)O	i	i	i	i	i
SMILES	14-3-3 Bad PPI	Wee1 stabilizer	Tb hexokinase	Mdm2 ligase inh	Hck Nef HTS
CC(C)CC(=O)N1CCN(Cc2cccc(F)c2)CC1	79	i	i	i	i
O=C1N/C(=C\c2ccc(O)cc2)C(O)=C1C=NCc1ccccc1	i	i	i	i	69
CCN(C(=O)C1CCCCC1)c1nnc(-c2cccnc2)s1	77	i	i	i	i
CC(C)Oc1ccc(CNC(=S)N/N=C/c2cccnc2)cc1	i	9.2	i	i	i
COc1ccc(Cl)cc1NC(=O)C1(c2cccs2)CCOCC1	i	i	i	i	i
CN(Cc1cc2ccccc2[nH]c1=O)S(=O)(=O)c1ccccc1	i	i	i	i	i
O=C1c2ccccc2C(=O)N1CNc1ccccc1	i	14	i	i	i
CC1=C(C(=O)OCC2CCCO2)C(c2ccc(O)cc2)NC(=O)N1 (stereo not given)	i	i	i	i	i
C=CCNC(=S)NNC(=O)c1cc(O)ccc1O	i	i	i	i	i
Cc1cc(N/C=C\c2nnnn2-c2ccccc2)no1	i	i	i	i	i
O=C1CCCN1CCCNC(=S)Nc1ccccc1Cl	i	i	i	i	i
CC1(C)OC(C)(C)/C(=C/Nc2ccc(O)cc2)C1=O	i	9.9	i	nt	i
